Molecules are shown by their SMILES. *1 amine or outer side, *2 acyl side, *3 side chain or, on linkers, in order; H or OH if unused. Where a SMILES comes first, the peptide text is derived from it. Bridges are numbered along the chain shown (N, C = ends). X1 = O=C([C@H](O)CS[*:2])[*:1]

Series [1] can be described thus: Ratio of oxytocic potency to antidiuretic activity in rat. On the set-up: species or system Urine.
For a further series, the system named is Gallus gallus. Put plainly: Vasodepressor activity in conscious chicken. Particulars: in vivo. It is filed as ADME, organism-based. The method in brief: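 Vasodepressor assay run in conscious chickens.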
The nature of series [2]: Oxytocic potency in rat uterus. The class given is functional. The method in brief: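 Isolated uterine horns from rats in natural estrus. The standard was given repeatedly until reproducible values were obtained. After the preparation was exposed to an analogue, several further doses of standard were needed before the standard's potency became consistent between analogue injections.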

The test system of series [3] is Rattus norvegicus. Put plainly: Antidiuretic activity in iv dosed rat. The note with it: in vivo. The class given is ADME, organism-based, Urine. The method in brief:
(§1)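 Pressor and antidiuretic assays run in anesthetized male rats.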

The species named for series [4] is Rattus norvegicus. In words: Vasopressor activity in rat. The class given is ADME, organism-based. The note with it: in vivo. The method in brief: as §1

`CC[C@H](C)[C@@H]1NC(=O)[C@H](Cc2ccc(O)cc2)NC(=O)[C@@H](N)CSSC[C@@H](C(=O)NCC(=O)N[C@@H](CC(C)C)C(=O)NCC(N)=O)NC(=O)[C@H](CC(N)=O)NC(=O)[C@H](CCC(N)=O)NC1=O` (H-CYIQNCGLG-NH2; disulfide 1-6): the Ratio in series [1] is on record as 6500. Besides, the Activity in the series on Gallus gallus is given as 224 U/mg; in series [2] it was 65 U/mg; with Rattus norvegicus [3], 0.01 U/mg; in the series listed under Rattus norvegicus [4], 0.3 U/mg.

For the compound `CC[C@H](C)[C@@H]1NC(=O)[C@H](Cc2ccc(O)cc2)NC(=O)[C@@H](N)CSSC[C@@H](C(=O)NCC(=O)N[C@@H](CC(C)C)C(=O)NCC(N)=O)NC(=O)[C@H](CC(N)=O)NC(=O)[C@H]([C@@H](C)O)NC1=O` (H-CYITNCGLG-NH2; disulfide 1-6), the Ratio in series [1] came out at 135000. Besides, the Activity with Gallus gallus is recorded as 8.6 U/mg; in series [2], 175 U/mg; in the series on Rattus norvegicus [3] it was 0.001 U/mg.

For `CC[C@H](C)[C@@H]1NC(=O)[C@H](Cc2ccc(O)cc2)NC(=O)[C@@H](N)CSSC[C@@H](C(=O)N2CCC[C@H]2C(=O)N[C@@H](CC(C)C)C(=O)NCC(N)=O)NC(=O)[C@H](CC(N)=O)NC(=O)[C@H]([C@@H](C)O)NC1=O` (H-CYITNCPLG-NH2; disulfide 1-6), in series [1], the Ratio was determined as 500. Besides, the Activity came to 1480 U/mg in the series with Gallus gallus, 923 U/mg in series [2], 1.8 U/mg in the series on Rattus norvegicus [3] and 0.43 U/mg in the series filed under Rattus norvegicus [4].

For the compound `CC[C@H](C)[C@@H]1NC(=O)[C@H](Cc2ccc(O)cc2)NC(=O)[C@H](O)CSSC[C@@H](C(=O)N2CCC[C@H]2C(=O)N[C@@H](CC(C)C)C(=O)NCC(N)=O)NC(=O)[C@H](CC(N)=O)NC(=O)[C@H](CCC(N)=O)NC1=O` (YIQNCPLG-NH2; linker N-5 via X1), the Ratio in series [1] was 40. Further, the Activity with Gallus gallus amounted to 1778 U/mg; in series [2] it was 1275 U/mg; in the series on Rattus norvegicus [3], 16.6 U/mg; in the series listed under Rattus norvegicus [4], 14.7 U/mg.

As to `CC[C@H](C)[C@@H]1NC(=O)[C@H](Cc2ccc(O)cc2)NC(=O)[C@H](O)CSSC[C@@H](C(=O)NCC(=O)N[C@@H](CC(C)C)C(=O)NCC(N)=O)NC(=O)[C@H](CC(N)=O)NC(=O)[C@H]([C@@H](C)O)NC1=O` (YITNCGLG-NH2; linker N-5 via X1), in series [1], the Ratio is reported as 7000. For the same compound, the Activity was found to be 50 U/mg in the series on Gallus gallus, 337 U/mg in series [2] and 0.048 U/mg in the series on Rattus norvegicus [3].

As to `CC[C@H](C)[C@@H]1NC(=O)[C@H](Cc2ccc(O)cc2)NC(=O)[C@@H](N)CSSC[C@@H](C(=O)N2CCC[C@H]2C(=O)N[C@@H](CC(C)C)C(=O)NCC(N)=O)NC(=O)[C@H](CC(N)=O)NC(=O)[C@H](CCC(N)=O)NC1=O` [OXYTOCIN], the Ratio in series [1] was determined as 200. For the same compound, the Activity was determined as 507 U/mg in the series on Gallus gallus, 546 U/mg in series [2], 2.7 U/mg in the series with Rattus norvegicus [3] and 3.1 U/mg in the series listed under Rattus norvegicus [4].

These data come from ChEMBL document CHEMBL3244090, “Combined high oxytocic with negligible antidiuretic and pressor activities in multisubstituted oxytocins” (J Med Chem, 1977).
